The source made the active and inactive calls. No cut-off for these calls is given here.
What was measured:
CNE-2 [1] = assay: Induction of apoptosis in human CNE-2 cells assessed as early apoptosis cells level at 70 nM incubated for 12 hrs by Annexin-V/FITC staining based FACS analysis (reference value: 3.1%); type: cell-based; conditions: cne-2, 12 h, 0.07 µM
CNE-2 [2] = assay: Antitumor activity against human CNE-2 cells xenografted in nu/nu mouse assessed as induction of tumor size shrinkage at 1 mg/kg, ip for 32 days; type: functional, organism-based; conditions: time 32.0 day
CNE-2 [3] = assay: Induction of apoptosis in human CNE-2 cells assessed as viable cells level at 50 nM incubated for 12 hrs by Annexin-V/FITC staining based FACS analysis (reference value: 96.7%); type: cell-based; conditions: read-out: Activity
Summary of the method: (§1)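 CNE2 cells (RPMI 1640 with 10% FBS) were seeded at 5 × 10⁴ cells per well. After 24 h they were treated with compound in 0.05% DMSO for 12 h. Cells were then washed twice with PBS, pelleted, and stained in binding buffer with Annexin V-FITC and PI for flow cytometry.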

CNE-2 [4] = assay: Induction of apoptosis in human CNE-2 cells assessed as viable cells level at 500 nM incubated for 12 hrs by Annexin-V/FITC staining based FACS analysis (reference value: 96.7%); type: cell-based; conditions: read-out: Activity; summary of the method: as §1
CNE-2 [5] = assay: Induction of apoptosis in human CNE-2 cells assessed as necrosis cells level at 200 nM incubated for 12 hrs by Annexin-V/FITC staining based FACS analysis (reference value: 1.45%); type: cell-based; conditions: cne-2, 12 h, 0.2 µM
[6] = target: T1, Heat shock protein HSP 90-alpha (Homo sapiens, UniProt P07900); assay: Inhibition of HSP90-alpha (unknown origin) expressed in Escherichia coli BL21 assessed as reduction in ATPase activity in presence of PEP, NADH and ATP by pyruvate kinase/lactic dehydrogenase based coupled enzyme assay
[7] = target: T1, Heat shock protein HSP 90-alpha; assay: Inhibition of HSP90-alpha in human CNE-2 cells assessed as reduction in PKB protein levels at 70 nM incubated for 24 hrs in presence of HSP90-beta siRNA by immunoblot analysis; type: cell-based
CNE-2 [8] = assay: Induction of apoptosis in human CNE-2 cells assessed as early apoptosis cells level at 20 nM incubated for 12 hrs by Annexin-V/FITC staining based FACS analysis (reference value: 1.45%); type: cell-based; conditions: cne-2, 12 h, 0.02 µM
[9] = target: T1, Heat shock protein HSP 90-alpha; assay: Potency index, ratio of IC50 for 17-AAG to IC50 for inhibition of HSP90-alpha (unknown origin) expressed in Escherichia coli BL21 assessed as reduction in ATPase activity in presence of PEP, NADH and ATP by pyruvate kinase/lactic dehydrogenase based coupled enzyme assay
Summary of the method: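 The reaction was started with 2 μM Hsp90 at 37 °C and followed as the decrease in absorbance at 340 nm. Compounds were added to the reaction mixture, with 17-AAG as reference.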

CNE-2 [10] = assay: Induction of apoptosis in human CNE-2 cells assessed as viable cells level at 20 nM incubated for 12 hrs by Annexin-V/FITC staining based FACS analysis (reference value: 96.7%); type: cell-based; conditions: read-out: Activity; summary of the method: as §1
CNE-2 [11] = assay: Induction of apoptosis in human CNE-2 cells assessed as early apoptosis cells level at 500 nM incubated for 12 hrs by Annexin-V/FITC staining based FACS analysis (reference value: 1.45%); type: cell-based; conditions: cne-2, 12 h, 0.5 µM
CNE-2 [12] = assay: Induction of apoptosis in human CNE-2 cells assessed as necrosis cells level at 500 nM incubated for 12 hrs by Annexin-V/FITC staining based FACS analysis (reference value: 1.45%); type: cell-based; conditions: cne-2, 12 h, 0.5 µM
CNE-2 [13] = assay: Induction of apoptosis in human CNE-2 cells assessed as viable cells level at 100 nM incubated for 12 hrs by Annexin-V/FITC staining based FACS analysis (reference value: 96.7%); type: cell-based; conditions: read-out: Activity; summary of the method: as §1
CNE2 (Homo sapiens) = assay: Induction of apoptosis in human CNE2 cells at 70 nM incubated for 12 hrs in presence of HSP90-alpha siRNA by Annexin-V/FITC staining based FACS analysis; conditions: cne2, 12 h, 0.07 µM
CNE-2 [14] = assay: Induction of apoptosis in human CNE-2 cells assessed as Bcl-XL degradation at 20 to 500 nM incubated for 24 hrs by immunoblot analysis; type: functional, cell-based; conditions: dose 20-500 nM
Summary of the method: (§2)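 CNE2 cells (RPMI 1640, 10% FBS, 37 °C, 5% CO₂) were incubated with inhibitor for 24 h, then lysed in RIPA buffer on ice for 30 min. Lysates were run on 8–12% SDS-PAGE and transferred to PVDF. Membranes were blocked with 5% milk and probed with primary antibodies overnight, then HRP secondaries. Detection was by chemiluminescence with actin as loading control.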

[15] = Half life in Kunming mouse at 2 mg/kg, iv measured up to 6 hrs by HPLC analysis; type: ADME, organism-based; conditions: in vivo
Summary of the method: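 Male Kunming mice, 9–11 weeks old, about 23 g, four per group, were given a single 2 mg/kg dose intravenously or orally. Blood was sampled at 0, 10, 15, 30 min and 1, 2, 4, 6 h. For each sample, 40 μL plasma was deproteinized with 200 μL acetonitrile and centrifuged 10 min at 12 000 rpm before analysis.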

CNE-2 [16] = assay: Induction of apoptosis in human CNE-2 cells assessed as Bcl-XL degradation at 70 nM incubated for 24 hrs in presence of HSP90-beta siRNA by immunoblot analysis; type: functional, cell-based
CNE-2 [17] = assay: Induction of apoptosis in human CNE-2 cells assessed as reduction in HER2 protein level at 500 nM incubated for 24 hrs by immunoblot analysis; type: functional, cell-based; summary of the method: as §2
CNE-2 [18] = assay: Induction of apoptosis in human CNE-2 cells assessed as viable cells level at 200 nM incubated for 12 hrs by Annexin-V/FITC staining based FACS analysis (reference value: 96.7%); type: cell-based; conditions: read-out: Activity; summary of the method: as §1
[19] = target: T1, Heat shock protein HSP 90-alpha; assay: Inhibition of HSP90-alpha in human CNE-2 cells assessed as reduction in PKB protein levels at 70 nM incubated for 24 hrs in presence of HSP90-alpha siRNA by immunoblot analysis; type: cell-based
Summary of the method: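 CNE2 cells were transiently transfected with Hsp90 siRNA (siHsp90-1 or siHsp90-2) at 150 nM final using Lipofectamine 2000. They were then incubated with inhibitor for 24 h and immunoblotted: RIPA lysis, 8–12% SDS-PAGE, PVDF, overnight primary antibodies, HRP secondaries, chemiluminescence, actin as loading control.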

CNE-2 [20] = assay: Induction of apoptosis in human CNE-2 cells assessed as late apoptosis cells level at 100 nM incubated for 12 hrs by Annexin-V/FITC staining based FACS analysis (reference value: 1.45%); type: cell-based; conditions: cne-2, 12 h, 0.1 µM
CNE-2 [21] = assay: Induction of apoptosis in human CNE-2 cells assessed as late apoptosis cells level at 50 nM incubated for 12 hrs by Annexin-V/FITC staining based FACS analysis (reference value: 1.45%); type: cell-based; conditions: cne-2, 12 h, 0.05 µM
L02 = assay: Toxicity in human L02 cells assessed as induction of apoptosis at 62.5 to 1000 nM incubated for 12 hrs by Annexin-V/FITC staining based FACS analysis; type: cell-based; conditions: l02, 12 h, 1 µM, dose 62.5-1000 nM

For `CC(C)(C)c1ccc(Cn2cc(-c3cc(O)c(O)c(O)c3)nn2)cc1`, the Activity (CNE-2 [1]) was 13.7%, the Activity (CNE-2 [2]) was “Active” and the viability at 0.05 µM (CNE-2 [3]) was 77.2%. For the same compound, the viability at 0.5 µM (CNE-2 [4]) was 32%, the Activity (CNE-2 [5]) was 0.3% and the IC50 [6] was 160 nM. The inhibition [7] was “inactive”, the Activity (CNE-2 [8]) was 4.08% and the Ratio IC50 [9] was 5. For the same compound, the viability at 0.02 µM (CNE-2 [10]) was 93.6%, the Activity (CNE-2 [11]) was 33.6% and the Activity (CNE-2 [12]) was 0.96%. For the same compound, the viability at 0.1 µM (CNE-2 [13]) was 78.6%, the Activity (CNE2 (Homo sapiens)) was “Non-Toxic” and the Activity (CNE-2 [14]) was “Active”. For the same compound, the half-life [15] was 1.1 h, the Activity (CNE-2 [16]) was “inactive” and the Activity (CNE-2 [17]) was “Active”. The viability at 0.2 µM (CNE-2 [18]) was 75.1%, the inhibition [19] was “inactive” and the Activity (CNE-2 [20]) was 15.6%. For the same compound, the Activity (CNE-2 [21]) was 15.3% and the Activity (L02) was “Non-Toxic”.

— ChEMBL document CHEMBL4706684, “Discovering High Potent Hsp90 Inhibitors as Antinasopharyngeal Carcinoma Agents through Fragment Assembling Approach” (J Med Chem, 2021)
